Calls of active or inactive are those of the source. How the calls were made is not given here.
Target: T1, P2X purinoceptor 7 (Homo sapiens) (UniProt Q99572)
T1 sequence (whole entry): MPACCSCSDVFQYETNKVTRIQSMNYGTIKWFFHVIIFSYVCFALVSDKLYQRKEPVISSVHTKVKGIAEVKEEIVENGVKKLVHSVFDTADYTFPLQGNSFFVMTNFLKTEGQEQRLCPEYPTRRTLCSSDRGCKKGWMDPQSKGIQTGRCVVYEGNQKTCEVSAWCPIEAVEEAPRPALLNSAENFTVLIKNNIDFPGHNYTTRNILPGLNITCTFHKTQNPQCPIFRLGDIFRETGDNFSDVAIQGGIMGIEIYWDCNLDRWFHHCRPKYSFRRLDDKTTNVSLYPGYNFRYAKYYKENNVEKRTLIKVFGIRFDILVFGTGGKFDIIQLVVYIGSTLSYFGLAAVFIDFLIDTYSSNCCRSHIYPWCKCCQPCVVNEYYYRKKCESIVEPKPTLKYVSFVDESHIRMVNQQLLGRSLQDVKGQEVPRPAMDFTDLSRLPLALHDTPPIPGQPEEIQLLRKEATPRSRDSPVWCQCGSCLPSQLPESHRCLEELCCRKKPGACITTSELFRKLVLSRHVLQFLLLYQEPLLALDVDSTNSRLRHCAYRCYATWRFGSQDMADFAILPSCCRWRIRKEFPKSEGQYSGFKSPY
Test: Inhibition of human P2X7 expressed in human HEK293 cells assessed as reduction in BzATP-stimulated TO-PRO-3 incorporation at 10 uM preincubated with compound and TO-PRO-3 for 15 mins prior to BzATP addition and measured after 1 hr by Fluo-3AM dye based flow cytometry relative to control
Format: cell-based
How it was run: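 HEK-293 cells overexpressing human P2RX7 loaded with Fluo-3 AM, then incubated with TO-PRO-3 (large pore uptake) and propidium iodide (viability) plus compound (10⁻⁵ M single point) for 15 min before BzATP 100 µM. After 1 h, flow cytometry; percentage of Fluo-3/TO-PRO-3 double-positive cells calculated. Mean of n ≥ 2 with positive control.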

Row | SMILES | inhibition
1 | O=C(NCc1ccccc1Cl)[C@@H]1CCC(=O)N1Cc1ccccc1 | 0%
2 | O=C(Nc1ccc(Cl)cc1Cl)[C@@H]1CCC(=O)N1Cc1ccccc1Cl | 0%
3 | O=C(NCc1ccccc1)[C@@H]1CCC(=O)N1Cc1ccc(Cl)cc1Cl | 0%
4 | O=C(NCc1ccccc1Cl)[C@@H]1CCC(=O)N1Cc1ccccc1Cl | 0%
5 | O=C(NCc1ccccc1Cl)[C@@H]1CCC(=O)N1c1ccccc1 | 0%
6 | Cc1ccc(NC(=O)[C@@H]2CCC(=O)N2c2ccccc2)cc1 | 0%
7 | CN1C(=O)CC[C@H]1C(=O)NCc1cc(C(F)(F)F)ccc1Cl | 0%
8 | O=C(NCc1ccc(Cl)cc1Cl)[C@@H]1CCC(=O)N1Cc1ccc(Cl)cc1 | 0%
9 | COc1ccc(NC(=O)[C@@H]2CCC(=O)N2)cc1OC | inactive
10 | O=C1N[C@H](C(=O)NCc2ccc(Cl)cc2Cl)C/C1=C\N1CCOCC1 | 56%
11 | CCCCCCN1C(=O)[C@@H]2C/C(=C\N(C)C)C(=O)N2C1N(C)C (stereo partly specified) | 0%

From ChEMBL document CHEMBL4627246, “Pyroglutamide-Based P2X7 Receptor Antagonists Targeting Inflammatory Bowel Disease” (J Med Chem, 2020)
